Test results as given in ChEMBL document CHEMBL3352192, “Evaluation of lignans from Heliopsis helianthoides var. scabra for their potential antimetastatic effects in the brain” (J Nat Prod, 2014).
Active and inactive are the calls of the source. No cut-off for these calls is given here.

Assays:
hCMEC/D3 [1] = assay: Cytotoxicity against human CMEC/D3 cells at 1 to 10 uM after 8 hrs by EZ4U assay; assay type: functional, cell-based
Outline: (§1)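 Confluent A2058, hCMEC/D3 and primary rat brain endothelial cells exposed 8 h to 10, 5, 2.5 or 1.25 μM compound. Media: serum-free MEM (A2058), serum-free EBM-2 (D3), DMEM/F12 + 5% PDS (RBEC). DMSO 0.1% (v/v) in all wells, vehicle controls. EZ4U mitochondrial dehydrogenase read-out after 45 min, OD 450 nm.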

A2058 [2] = assay: Inhibition of adhesion of human A2058 cells to endothelial cells at 2 uM pretreated for 3 hrs before adhesion and during adhesion; assay type: functional, cell-based
Outline: (§2)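 Confluent hCMEC/D3 monolayers and A2058 cells were each pretreated 3 h with compound. Melanoma cells were labelled with Oregon Green 488 diacetate succinimidyl ester and added to the endothelium (10^5 or 5×10^4 cells/well) in serum-free medium containing the same compound for 80 min. After washing and EtOH−AcOH fixation, attached cells were imaged and counted. Results are % of control, means ± SD, n = 3.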

[3] = Cytotoxicity against RBEC at 1 to 10 uM after 8 hrs by EZ4U assay; conditions: rat; outline: as §1
A2058 [4] = assay: Cytotoxicity against human A2058 cells at 1 to 10 uM after 8 hrs by EZ4U assay; assay type: functional, cell-based; outline: as §1
hCMEC/D3 [5] = assay: Inhibition of migration of human CMEC/D3 cells after 24 hrs by wound-healing assay; assay type: functional, cell-based
Outline: (§3)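 hCMEC/D3 cells on rat-tail collagen were grown to 100% confluency, scratched with a pipet tip, and washed with PBS. They were then treated in Leibovitz medium + 5% FBS and imaged by phase contrast for 24 h at 37 °C (10× objective). Migration is given as % of control over 24 h; means ± SD, n = 4.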

hCMEC/D3 [6] = assay: Increase in integrity of human CMEC/D3 cells at 2 uM after 2 hrs by ZO-1 staining method; assay type: functional, cell-based
Outline: (§4)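 Confluent RBECs or hCMEC/D3 cells, 2 h compound exposure (0.1% DMSO vehicle), then fixed in EtOH−AcOH 95:5 at −20 °C. Blocked with 3% BSA, rabbit anti-ZO-1 overnight, Cy3 goat anti-rabbit, Hoechst 33342 nuclei. Tight-junction staining at cell–cell contacts assessed by epifluorescence microscopy.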

A2058 [7] = assay: Inhibition of migration of human A2058 cells assessed as expanded cells without large filopodia at 5 uM using Alexa-488-labeled phalloidin by microscopy; assay type: functional, cell-based
Outline: (§5)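 A2058 melanoma cells were treated 2 h with 5 μM compound. They were fixed in 4% HCHO, permeabilized with acetone at −20 °C for 10 min, blocked, and stained with Alexa488-phalloidin. Actin cytoskeleton and cell shape were examined by epifluorescence microscopy, with phase contrast images also taken.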

A2058 [8] = assay: Inhibition of migration of human A2058 cells assessed as elongated shape and longer protrusion at 5 uM by phase contrast microscopy; assay type: functional, cell-based; outline: as §5
A2058 [9] = assay: Inhibition of adhesion of human A2058 cells to endothelial cells at 10 uM pretreated for 3 hrs before adhesion and during adhesion; assay type: functional, cell-based; outline: as §2
Rattus norvegicus [10] = species on record: Rattus norvegicus; assay: Increase in transendothelial electrical resistance in RBEC at 5 uM after 2 hrs relative to control; assay type: functional
Outline: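 Primary RBECs from 2-week-old rats were grown on collagen/fibronectin-coated Transwell filters. After confluence they got 550 nM hydrocortisone, 250 μM CPT-cAMP and 17.5 μM RO-201724, with astrocyte-conditioned medium. Once TEER plateaued (120−140 Ω·cm2), compound was added (0.1% DMSO) and TEER was followed automatically for 2 h. Expressed as % of untreated RBECs at 2 h; means ± SD, n = 3.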

hCMEC/D3 [11] = assay: Inhibition of migration of human CMEC/D3 cells at 10 uM after 24 hrs by wound-healing assay; assay type: functional, cell-based; outline: as §3
A2058 [12] = assay: Inhibition of migration of human A2058 cells at 10 uM by wound-healing assay; assay type: functional, cell-based
Outline: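 A2058 confluent monolayer was scratched, and wound closure was tracked for 24 h at 2, 5 or 10 μM by phase contrast microscopy (10× objective). Migration is expressed as % of control cells migrated over 24 h; means ± SD, n = 4, ANOVA with Bonferroni.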

Rattus norvegicus [13] = species on record: Rattus norvegicus; assay: Increase in integrity of RBEC at 5 uM after 2 hrs by ZO-1 staining method; assay type: functional; outline: as §4
A2058 [14] = assay: Inhibition of adhesion of human A2058 cells to endothelial cells at 2 uM pretreated to endothelial cells for 3 hrs before adhesion; assay type: functional, cell-based
Outline: (§6)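 Cell-type pretreatment adhesion: either hCMEC/D3 monolayers (2 μM) or A2058 cells (5 μM) were pretreated 3 h. Labelled melanoma cells were then allowed to attach for 80 min in serum-free medium without compound. Fixed, imaged and counted; % of untreated control, means ± SD, n = 3.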

A2058 [15] = assay: Inhibition of migration of human A2058 cells assessed as filopodia at 5 uM using Alexa-488-labeled phalloidin by microscopy; assay type: functional, cell-based; outline: as §5
A2058 [16] = assay: Inhibition of adhesion of human A2058 cells to endothelial cells at 5 uM pretreated for 3 hrs before adhesion; assay type: functional, cell-based; outline: as §6
A2058 [17] = assay: Inhibition of migration of human A2058 cells assessed as elongated shape with actin-rich protrusion at 5 uM using Alexa-488-labeled phalloidin by microscopy; assay type: functional, cell-based; outline: as §5
A2058 [18] = assay: Inhibition of migration of human A2058 cells assessed as cells with stress fibers at 5 uM using Alexa-488-labeled phalloidin by microscopy; assay type: functional, cell-based; outline: as §5

Row | SMILES | Activity (hCMEC/D3 [1]) | inhibition (A2058 [2]) | Activity [3] | Activity (A2058 [4]) | inhibition (hCMEC/D3 [5]) | Activity (hCMEC/D3 [6]) | inhibition (A2058 [7]) | inhibition (A2058 [8]) | inhibition (A2058 [9]) | Activity (Rattus norvegicus [10]) | inhibition (hCMEC/D3 [11]) | inhibition (A2058 [12]) | Activity (Rattus norvegicus [13]) | inhibition (A2058 [14]) | inhibition (A2058 [15]) | inhibition (A2058 [16]) | inhibition (A2058 [17]) | inhibition (A2058 [18])
1 | COC(=O)[C@H](Cc1ccc2c(c1)OCO2)[C@@H](Cc1ccc2c(c1)OCO2)C(=O)OC | inactive | inactive | Non-toxic | inactive | – | – | – | – | – | – | – | – | – | – | – | – | – | –
2 | COC(=O)/C(=C/c1ccc2c(c1)OCO2)C(Cc1ccc2c(c1)OCO2)C(=O)OC (stereo not given) | inactive | inactive | Non-toxic | inactive | Dose-dependent effect | Active | Active | Active | Active | Active | Active | Active | Active | – | – | – | – | –
3 | CC(=O)O[C@H](c1ccc2c(c1)OCO2)[C@H]1C(=O)OC[C@@H]1Cc1ccc2c(c1)OCO2 | inactive | inactive | Non-toxic | inactive | – | – | – | – | – | – | – | – | – | – | – | – | – | –
4 | COCCCc1cc(OC)c2oc(-c3ccc4c(c3)OCO4)cc2c1 | inactive | inactive | Non-toxic | inactive | – | – | – | – | – | – | – | – | – | – | – | – | – | –
5 | O=C1OCc2c1cc1ccc3c(c1c2-c1ccc2c(c1)OCO2)OCO3 [HELIOXANTHIN] | inactive | Active | Non-toxic | inactive | Dose-dependent effect | Active | – | Active | Active | 15% | Active | – | Active | Active | Active | inactive | Active | Active
6 | COC/C=C/c1cc(OC)c2oc(-c3ccc4c(c3)OCO4)cc2c1 | inactive | inactive | Non-toxic | inactive | – | – | – | – | – | – | – | – | – | – | – | – | – | –
